In ChEMBL document CHEMBL4190234, “Design, synthesis and anticancer activity of new monastrol analogues bearing 1,3,4-oxadiazole moiety” (Eur J Med Chem, 2017):

What was measured:
Type in all cases: functional
TK-10 = assay: Growth inhibition of human TK10 cells at 10 uM incubated for 48 hrs by sulforhodamine B assay relative to control; details: TK-10, 48 h, read-out: GI
In short: (§1)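 NCI single-dose screen: cells grown in RPMI 1640 with 5% FBS and 2 mM L-glutamine, plated at 5,000–40,000 cells/well and preincubated 24 h at 37 °C, 5% CO2. Compounds taken from DMSO stock and tested at final 10 µM for 48 h. Cells fixed with TCA, stained with 0.4% SRB, absorbance read at 515 nm. Percentage growth calculated against untreated controls; controls held DMSO at the same dilution.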

MCF7 = assay: Growth inhibition of human MCF7 cells at 10 uM incubated for 48 hrs by sulforhodamine B assay relative to control; details: MCF7, 48 h, read-out: GI
In short: (§2)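 Single-dose screen at 10 μM final: cells in RPMI 1640, 5% FBS, 2 mM L-glutamine, plated 5,000–40,000/well, preincubated 24 h at 37°C, 5% CO2; drug 48 h; adherent cells fixed with 10% TCA, suspension cells with 16% TCA; SRB stain, absorbance 515 nm; percentage growth versus untreated control, with time-zero plates.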

HCT-15 = assay: Growth inhibition of human HCT15 cells at 10 uM incubated for 48 hrs by sulforhodamine B assay relative to control; details: HCT-15, 48 h, read-out: GI; in short: as §2
SF-539 = assay: Growth inhibition of human SF539 cells at 10 uM incubated for 48 hrs by sulforhodamine B assay relative to control; details: SF-539, 48 h, read-out: GI; in short: as §1
UO-31 = assay: Growth inhibition of human UO31 cells at 10 uM incubated for 48 hrs by sulforhodamine B assay relative to control; details: UO-31, 48 h, read-out: GI; in short: as §1
NCI-H522 = assay: Growth inhibition of human NCI-H522 cells at 10 uM incubated for 48 hrs by sulforhodamine B assay relative to control; details: NCI-H522, 48 h, read-out: GI; in short: as §2
OVCAR-5 = assay: Growth inhibition of human OVCAR5 cells at 10 uM incubated for 48 hrs by sulforhodamine B assay relative to control; details: OVCAR-5, 48 h, read-out: GI; in short: as §2
UACC-62 = assay: Growth inhibition of human UACC62 cells at 10 uM incubated for 48 hrs by sulforhodamine B assay relative to control; details: UACC-62, 48 h, read-out: GI; in short: as §1
SNB-19 = assay: Growth inhibition of human SNB19 cells at 10 uM incubated for 48 hrs by sulforhodamine B assay relative to control; details: SNB-19, 48 h, read-out: GI; in short: as §1
T47D = assay: Growth inhibition of human T47D cells at 10 uM incubated for 48 hrs by sulforhodamine B assay relative to control; details: read-out: GI; in short: as §1
ACHN = assay: Growth inhibition of human ACHN cells at 10 uM incubated for 48 hrs by sulforhodamine B assay relative to control; details: read-out: GI; in short: as §2
LOX IMVI = assay: Growth inhibition of human LOXIMVI cells at 10 uM incubated for 48 hrs by sulforhodamine B assay relative to control; details: read-out: GI; in short: as §2
CCRF-CEM = assay: Growth inhibition of human CCRF-CEM cells at 10 uM incubated for 48 hrs by sulforhodamine B assay relative to control; details: read-out: GI; in short: as §2
A549 = assay: Growth inhibition of human A549/ATCC cells at 10 uM incubated for 48 hrs by sulforhodamine B assay relative to control; details: A549, 48 h, read-out: GI; in short: as §2
SK-MEL-2 = assay: Growth inhibition of human SK-MEL-2 cells at 10 uM incubated for 48 hrs by sulforhodamine B assay relative to control; details: SK-MEL-2, 48 h, read-out: GI; in short: as §1
Hs-578T = assay: Growth inhibition of human Hs 578T cells at 10 uM incubated for 48 hrs by sulforhodamine B assay relative to control; details: read-out: GI; in short: as §2
UACC-257 = assay: Growth inhibition of human UACC257 cells at 10 uM incubated for 48 hrs by sulforhodamine B assay relative to control; details: UACC-257, 48 h, read-out: GI; in short: as §1
HL-60(TB) = assay: Growth inhibition of human HL-60(TB) cells at 10 uM incubated for 48 hrs by sulforhodamine B assay relative to control; details: HL-60, 48 h, read-out: GI
In short: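 Single dose of 10 µM in the NCI ~60-line panel. Cells grown in RPMI 1640 with 5% FBS and 2 mM L-glutamine, plated and pre-incubated 24 h, then exposed 48 h at 37°C under 5% CO2. Suspension cells fixed with TCA (16% final) and stained with sulforhodamine B, A515 read. Reported as percent growth versus untreated control and as GI%.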

U-251 = assay: Growth inhibition of human U251 cells at 10 uM incubated for 48 hrs by sulforhodamine B assay relative to control; details: U-251, 48 h, read-out: GI; in short: as §1
SK-MEL-28 = assay: Growth inhibition of human SK-MEL-28 cells at 10 uM incubated for 48 hrs by sulforhodamine B assay relative to control; details: SK-MEL-28, 48 h, read-out: GI; in short: as §1
NCI/ADR-RES = assay: Growth inhibition of human NCI/ADR-RES cells at 10 uM incubated for 48 hrs by sulforhodamine B assay relative to control; details: read-out: GI; in short: as §2
HCT-116 = assay: Growth inhibition of human HCT116 cells at 10 uM incubated for 48 hrs by sulforhodamine B assay relative to control; details: HCT-116, 48 h, read-out: GI; in short: as §2
SR = assay: Growth inhibition of human SR cells at 10 uM incubated for 48 hrs by sulforhodamine B assay relative to control; details: read-out: GI; in short: as §1
HT-29 = assay: Growth inhibition of human HT-29 cells at 10 uM incubated for 48 hrs by sulforhodamine B assay relative to control; details: HT-29, 48 h, read-out: GI; in short: as §2
NCI-H23 = assay: Growth inhibition of human NCI-H23 cells at 10 uM incubated for 48 hrs by sulforhodamine B assay relative to control; details: NCI-H23, 48 h, read-out: GI; in short: as §2
MDA-MB-435 = assay: Growth inhibition of human MDA-MB-435 cells at 10 uM incubated for 48 hrs by sulforhodamine B assay relative to control; details: MDA-MB-435, 48 h, read-out: GI; in short: as §2
MDA-MB-231 = assay: Growth inhibition of human MDA-MB-231 cells at 10 uM incubated for 48 hrs by sulforhodamine B assay relative to control; details: MDA-MB-231, 48 h, read-out: GI; in short: as §2
786-0 = assay: Growth inhibition of human 786-0 cells at 10 uM incubated for 48 hrs by sulforhodamine B assay relative to control; details: 786-0, 48 h, read-out: GI; in short: as §2
OVCAR-4 = assay: Growth inhibition of human OVCAR4 cells at 10 uM incubated for 48 hrs by sulforhodamine B assay relative to control; details: OVCAR-4, 48 h, read-out: GI; in short: as §2
SNB-75 = assay: Growth inhibition of human SNB75 cells at 10 uM incubated for 48 hrs by sulforhodamine B assay relative to control; details: SNB-75, 48 h, read-out: GI; in short: as §1

Row | Compound | inhibition of growth at 10 µM (TK-10) | inhibition of growth at 10 µM (MCF7) | inhibition of growth at 10 µM (HCT-15) | inhibition of growth at 10 µM (SF-539) | inhibition of growth at 10 µM (UO-31) | inhibition of growth at 10 µM (NCI-H522) | inhibition of growth at 10 µM (OVCAR-5) | inhibition of growth at 10 µM (UACC-62) | inhibition of growth at 10 µM (SNB-19) | inhibition of growth at 10 µM (T47D) | inhibition of growth at 10 µM (ACHN) | inhibition of growth at 10 µM (LOX IMVI) | inhibition of growth at 10 µM (CCRF-CEM) | inhibition of growth at 10 µM (A549) | inhibition of growth at 10 µM (SK-MEL-2) | inhibition of growth at 10 µM (Hs-578T) | inhibition of growth at 10 µM (UACC-257) | inhibition of growth at 10 µM (HL-60(TB)) | inhibition of growth at 10 µM (U-251) | inhibition of growth at 10 µM (SK-MEL-28) | also measured
1 | CCOC(=O)C1=C(C)NC(SCc2nnc(-c3ccc(OC)cc3)o2)=NC1c1ccc(F)cc1 (stereo not given) | < 10% | < 10% | < 10% | < 10% | 21.7% | 26.5% | < 10% | < 10% | 11.4% | 33.3% | < 10% | < 10% | 15.3% | 12.7% | < 10% | < 10% | 11.8% | 12% | < 10% | < 10% | inhibition of growth at 10 µM (NCI/ADR-RES): < 10%; inhibition of growth at 10 µM (HCT-116): < 10%; inhibition of growth at 10 µM (SR): 15.9%; inhibition of growth at 10 µM (HT-29): < 10%; inhibition of growth at 10 µM (NCI-H23): < 10%; inhibition of growth at 10 µM (MDA-MB-435): < 10%; inhibition of growth at 10 µM (MDA-MB-231): < 10%; inhibition of growth at 10 µM (786-0): < 10%; inhibition of growth at 10 µM (OVCAR-4): < 10%; inhibition of growth at 10 µM (SNB-75): 17.5%
2 | COc1ccc(-c2nnc(CSC3=NC(c4ccc(F)cc4)C(C(C)=O)=C(C)N3)o2)cc1 (stereo not given) | < 10% | 10.5% | < 10% | < 10% | 29.7% | 18% | < 10% | 10.8% | 13.4% | 28.9% | < 10% | < 10% | 15.7% | 15.6% | < 10% | < 10% | < 10% | 15.2% | 15.3% | < 10% | inhibition of growth at 10 µM (NCI/ADR-RES): < 10%; inhibition of growth at 10 µM (HCT-116): < 10%; inhibition of growth at 10 µM (SR): 13.3%; inhibition of growth at 10 µM (HT-29): < 10%; inhibition of growth at 10 µM (NCI-H23): < 10%; inhibition of growth at 10 µM (MDA-MB-435): < 10%; inhibition of growth at 10 µM (MDA-MB-231): 14.4%; inhibition of growth at 10 µM (786-0): < 10%; inhibition of growth at 10 µM (OVCAR-4): 12.2%; inhibition of growth at 10 µM (SNB-75): 17.3%
3 | CCOC(=O)C1=C(C)NC(SCc2nnc(-c3ccc(Cl)cc3)o2)=NC1c1ccc(Cl)cc1 (stereo not given) | 22.5% | 51% | 32.4% | 12.3% | 51.3% | 31.1% | 10.4% | 50.1% | 27% | 50.1% | 35.9% | 23.1% | 60.3% | 31% | < 10% | 16.3% | 13.1% | 78.6% | 26.1% | 20.2% | inhibition of growth at 10 µM (NCI/ADR-RES): 30.1%; inhibition of growth at 10 µM (HCT-116): 53.8%; inhibition of growth at 10 µM (SR): 57.1%; inhibition of growth at 10 µM (HT-29): 24.8%; inhibition of growth at 10 µM (NCI-H23): 21.2%; inhibition of growth at 10 µM (MDA-MB-435): 30.4%; inhibition of growth at 10 µM (MDA-MB-231): 37.3%; inhibition of growth at 10 µM (786-0): 16.6%; inhibition of growth at 10 µM (OVCAR-4): 30%; inhibition of growth at 10 µM (SNB-75): 26.3%
